# From ChEMBL document CHEMBL5058577, “EUbOPEN Chemogenomics Library 2 (Multiplex)” (2022)
# System: HEK-293T
# Assay: Multiplex assay against HEK293T
# Type: toxicity, cell-based
# Settings: human
# Method in brief: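 Four dyes were applied at seeding to live cells: Hoechst33342, BioTracker Green Microtubule Cytoskeleton Dye, MitoTracker Red and Annexin V Alexa Fluor 680. Imaging after compound addition used a CQ1 microscope at 37°C and 5% CO2. CellPathfinder machine-learning gating then sorted cells into Hoechst high-intensity objects or normal cells, normal cells into healthy, pyknosed or fragmented nuclei, and pyknosed cells into mitotic or apoptotic, with tubulin, mitochondrial-mass and membrane-permeability phenotypes given as per cents of healthy-nucleus cells.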
# [1] = 12 h, 1 µM, compound concentration 1 uM, replicate 1
# [2] = 12 h, 1 µM, compound concentration 1 uM, replicate 2
# [3] = 12 h, 10 µM, compound concentration 10 uM, replicate 1
# [4] = 12 h, 10 µM, compound concentration 10 uM, replicate 2
# [5] = 24 h, 1 µM, compound concentration 1 uM, replicate 1
# [6] = 24 h, 1 µM, compound concentration 1 uM, replicate 2
# [7] = 24 h, 10 µM, compound concentration 10 uM, replicate 1
# [8] = 24 h, 10 µM, compound concentration 10 uM, replicate 2
# [9] = 48 h, 1 µM, compound concentration 1 uM, replicate 1
# [10] = 48 h, 1 µM, compound concentration 1 uM, replicate 2
# [11] = 48 h, 10 µM, compound concentration 10 uM, replicate 1
# [12] = 48 h, 10 µM, compound concentration 10 uM, replicate 2
structure (smiles),measurement,setting,value
Cc1cc(O)c(-c2ccc([C@@H](C)CN(C)C)cc2)c2c1[nH]c(=O)c1sccc12,Population Apoptotic (%),[1],63%
same,Population Fragmented Nuclei (%),[1],14%
same,Population Healthy Nuclei (%),[1],49%
same,Population Hoechst High Intensity Objects (%),[1],27%
same,Population Membrane Permeable-Phenotype (%),[1],0%
same,Population Mitochondria Different-Phenotype (%),[1],90%
same,Population Mitotic Cells (%),[1],36%
same,Population Normal (%),[1],72%
same,Population Pyknosed Nuclei (%),[1],36%
same,Population Tubulin-Different-Phenotype (%),[1],78%
same,Total Cell Count,[1],209
same,Population Apoptotic (%),[2],59%
same,Population Fragmented Nuclei (%),[2],8%
same,Population Healthy Nuclei (%),[2],66%
same,Population Hoechst High Intensity Objects (%),[2],28%
same,Population Membrane Permeable-Phenotype (%),[2],1%
same,Population Mitochondria Different-Phenotype (%),[2],91%
same,Population Mitotic Cells (%),[2],40%
same,Population Normal (%),[2],71%
same,Population Pyknosed Nuclei (%),[2],25%
same,Population Tubulin-Different-Phenotype (%),[2],74%
same,Total Cell Count,[2],207
same,Population Apoptotic (%),[3],53%
same,Population Fragmented Nuclei (%),[3],6%
same,Population Healthy Nuclei (%),[3],44%
same,Population Hoechst High Intensity Objects (%),[3],41%
same,Population Membrane Permeable-Phenotype (%),[3],0%
same,Population Mitochondria Different-Phenotype (%),[3],100%
same,Population Mitotic Cells (%),[3],46%
same,Population Normal (%),[3],58%
same,Population Pyknosed Nuclei (%),[3],48%
same,Population Tubulin-Different-Phenotype (%),[3],60%
same,Total Cell Count,[3],268
same,Population Apoptotic (%),[4],70%
same,Population Fragmented Nuclei (%),[4],7%
same,Population Healthy Nuclei (%),[4],60%
same,Population Hoechst High Intensity Objects (%),[4],28%
same,Population Mitochondria Different-Phenotype (%),[4],94%
same,Population Mitotic Cells (%),[4],29%
same,Population Normal (%),[4],71%
same,Population Pyknosed Nuclei (%),[4],31%
same,Population Tubulin-Different-Phenotype (%),[4],72%
same,Total Cell Count,[4],195
same,Population Apoptotic (%),[5],65%
same,Population Fragmented Nuclei (%),[5],9%
same,Population Healthy Nuclei (%),[5],60%
same,Population Hoechst High Intensity Objects (%),[5],21%
same,Population Membrane Permeable-Phenotype (%),[5],0%
same,Population Mitochondria Different-Phenotype (%),[5],89%
same,Population Mitotic Cells (%),[5],34%
same,Population Normal (%),[5],78%
same,Population Pyknosed Nuclei (%),[5],30%
same,Population Tubulin-Different-Phenotype (%),[5],67%
same,Total Cell Count,[5],230
same,Population Apoptotic (%),[6],68%
same,Population Healthy Nuclei (%),[6],70%
same,Population Mitochondria Different-Phenotype (%),[6],93%
same,Population Mitotic Cells (%),[6],31%
same,Population Pyknosed Nuclei (%),[6],19%
same,Population Tubulin-Different-Phenotype (%),[6],74%
same,Total Cell Count,[6],205
same,Population Apoptotic (%),[7],73%
same,Population Fragmented Nuclei (%),[7],8%
same,Population Healthy Nuclei (%),[7],67%
same,Population Hoechst High Intensity Objects (%),[7],36%
same,Population Membrane Permeable-Phenotype (%),[7],1%
same,Population Mitochondria Different-Phenotype (%),[7],92%
same,Population Mitotic Cells (%),[7],26%
same,Population Normal (%),[7],63%
same,Population Pyknosed Nuclei (%),[7],24%
same,Population Tubulin-Different-Phenotype (%),[7],70%
same,Total Cell Count,[7],290
same,Population Apoptotic (%),[8],85%
same,Population Fragmented Nuclei (%),[8],7%
same,Population Healthy Nuclei (%),[8],69%
same,Population Hoechst High Intensity Objects (%),[8],25%
same,Population Membrane Permeable-Phenotype (%),[8],0%
same,Population Mitochondria Different-Phenotype (%),[8],93%
same,Population Mitotic Cells (%),[8],14%
same,Population Normal (%),[8],74%
same,Population Pyknosed Nuclei (%),[8],23%
same,Population Tubulin-Different-Phenotype (%),[8],80%
same,Total Cell Count,[8],203
same,Population Apoptotic (%),[9],86%
same,Population Fragmented Nuclei (%),[9],13%
same,Population Healthy Nuclei (%),[9],65%
same,Population Hoechst High Intensity Objects (%),[9],24%
same,Population Membrane Permeable-Phenotype (%),[9],0%
same,Population Mitochondria Different-Phenotype (%),[9],90%
same,Population Mitotic Cells (%),[9],13%
same,Population Normal (%),[9],75%
same,Population Pyknosed Nuclei (%),[9],20%
same,Population Tubulin-Different-Phenotype (%),[9],76%
same,Total Cell Count,[9],249
same,Population Apoptotic (%),[10],69%
same,Population Fragmented Nuclei (%),[10],16%
same,Population Healthy Nuclei (%),[10],67%
same,Population Hoechst High Intensity Objects (%),[10],25%
same,Population Mitochondria Different-Phenotype (%),[10],96%
same,Population Mitotic Cells (%),[10],30%
same,Population Normal (%),[10],74%
same,Population Pyknosed Nuclei (%),[10],16%
same,Population Tubulin-Different-Phenotype (%),[10],70%
same,Total Cell Count,[10],212
same,Population Apoptotic (%),[11],86%
same,Population Fragmented Nuclei (%),[11],15%
same,Population Healthy Nuclei (%),[11],64%
same,Population Hoechst High Intensity Objects (%),[11],40%
same,Population Membrane Permeable-Phenotype (%),[11],1%
same,Population Mitochondria Different-Phenotype (%),[11],92%
same,Population Mitotic Cells (%),[11],13%
same,Population Normal (%),[11],59%
same,Population Pyknosed Nuclei (%),[11],20%
same,Population Tubulin-Different-Phenotype (%),[11],54%
same,Total Cell Count,[11],298
same,Population Apoptotic (%),[12],87%
same,Population Fragmented Nuclei (%),[12],13%
same,Population Healthy Nuclei (%),[12],58%
same,Population Hoechst High Intensity Objects (%),[12],34%
same,Population Membrane Permeable-Phenotype (%),[12],0%
same,Population Mitochondria Different-Phenotype (%),[12],100%
same,Population Mitotic Cells (%),[12],12%
same,Population Normal (%),[12],65%
same,Population Pyknosed Nuclei (%),[12],28%
same,Population Tubulin-Different-Phenotype (%),[12],73%
same,Total Cell Count,[12],223
CC(F)(F)CN1CCOc2c(nn(-c3ccccc3Cl)c2-c2ccc(Cl)cc2)C1=O,Population Apoptotic (%),[1],29%
same,Population Healthy Nuclei (%),[1],77%
same,Population Membrane Permeable-Phenotype (%),[1],0%
same,Population Mitochondria Different-Phenotype (%),[1],43%
same,Population Mitotic Cells (%),[1],70%
same,Population Normal (%),[1],93%
same,Population Pyknosed Nuclei (%),[1],12%
same,Total Cell Count,[1],397
same,Population Apoptotic (%),[2],64%
same,Population Healthy Nuclei (%),[2],78%
same,Population Mitochondria Different-Phenotype (%),[2],53%
same,Population Mitotic Cells (%),[2],35%
same,Population Normal (%),[2],91%
same,Population Pyknosed Nuclei (%),[2],16%
same,Total Cell Count,[2],369
same,Population Apoptotic (%),[3],57%
same,Population Healthy Nuclei (%),[3],73%
same,Population Membrane Permeable-Phenotype (%),[3],0%
same,Population Mitochondria Different-Phenotype (%),[3],78%
same,Population Mitotic Cells (%),[3],42%
same,Population Normal (%),[3],89%
same,Population Pyknosed Nuclei (%),[3],22%
same,Total Cell Count,[3],384
same,Population Apoptotic (%),[4],43%
same,Population Healthy Nuclei (%),[4],75%
same,Population Mitochondria Different-Phenotype (%),[4],84%
same,Population Mitotic Cells (%),[4],56%
same,Population Normal (%),[4],94%
same,Population Pyknosed Nuclei (%),[4],18%
same,Total Cell Count,[4],397
same,Population Apoptotic (%),[5],25%
same,Population Healthy Nuclei (%),[5],79%
same,Population Membrane Permeable-Phenotype (%),[5],0%
same,Population Mitochondria Different-Phenotype (%),[5],22%
same,Population Mitotic Cells (%),[5],74%
same,Population Normal (%),[5],97%
same,Population Pyknosed Nuclei (%),[5],11%
same,Total Cell Count,[5],568
same,Population Apoptotic (%),[6],43%
same,Population Healthy Nuclei (%),[6],84%
same,Population Mitochondria Different-Phenotype (%),[6],31%
same,Population Mitotic Cells (%),[6],56%
same,Population Normal (%),[6],93%
same,Population Pyknosed Nuclei (%),[6],8%
same,Total Cell Count,[6],478
same,Population Apoptotic (%),[7],57%
same,Population Healthy Nuclei (%),[7],76%
same,Population Membrane Permeable-Phenotype (%),[7],0%
same,Population Mitochondria Different-Phenotype (%),[7],71%
same,Population Mitotic Cells (%),[7],42%
same,Population Normal (%),[7],92%
same,Population Pyknosed Nuclei (%),[7],15%
same,Total Cell Count,[7],450
same,Population Apoptotic (%),[8],41%
same,Population Healthy Nuclei (%),[8],80%
same,Population Mitochondria Different-Phenotype (%),[8],79%
same,Population Mitotic Cells (%),[8],58%
same,Population Normal (%),[8],94%
same,Total Cell Count,[8],477
same,Population Apoptotic (%),[9],22%
same,Population Healthy Nuclei (%),[9],77%
same,Population Membrane Permeable-Phenotype (%),[9],1%
same,Population Mitochondria Different-Phenotype (%),[9],14%
same,Population Mitotic Cells (%),[9],77%
same,Population Normal (%),[9],99%
same,Population Pyknosed Nuclei (%),[9],7%
same,Total Cell Count,[9],1015
same,Population Apoptotic (%),[10],25%
same,Population Healthy Nuclei (%),[10],79%
same,Population Mitochondria Different-Phenotype (%),[10],23%
same,Population Mitotic Cells (%),[10],74%
same,Population Normal (%),[10],97%
same,Total Cell Count,[10],734
same,Population Apoptotic (%),[11],55%
same,Population Healthy Nuclei (%),[11],74%
same,Population Membrane Permeable-Phenotype (%),[11],0%
same,Population Mitochondria Different-Phenotype (%),[11],62%
same,Population Mitotic Cells (%),[11],44%
same,Population Normal (%),[11],93%
same,Total Cell Count,[11],540
same,Population Apoptotic (%),[12],35%
same,Population Healthy Nuclei (%),[12],78%
same,Population Mitochondria Different-Phenotype (%),[12],68%
same,Population Mitotic Cells (%),[12],65%
same,Population Pyknosed Nuclei (%),[12],11%
same,Total Cell Count,[12],558
